Where a SMILES comes first, the peptide text is derived from it. Bridges are numbered along the chain shown (N, C = ends). [ ]: non-standard residue; d: D form.
Legend:
Type in all cases: functional
A-431 [1] = assay: Antiproliferative activity against human A431 cells at 10 uM after 48 hrs by MTT assay; details: A-431, 48 h
In short: (§1)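 MTT read-out: mitochondrial dehydrogenase reduces MTT to formazan in viable cells, cells solubilized with DMSO, absorbance read at 540 nm on an ELISA reader. Cycloheximide and a reference peptide run as positive controls. Values given as % inhibition of cellular proliferation, mean ± SE.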

A-431 [2] = assay: Antiproliferative activity against human A431 cells at 25 uM after 48 hrs by MTT assay; details: A-431, 48 h; in short: as §1
A-431 [3] = assay: Antiproliferative activity against human A431 cells at 50 uM after 48 hrs by MTT assay; details: A-431, 48 h; in short: as §1
SW480 [4] = assay: Antiproliferative activity against human SW480 cells at 25 uM after 48 hrs by MTT assay; details: SW480, 48 h; in short: as §1
SW480 [5] = assay: Antiproliferative activity against human SW480 cells at 10 uM after 48 hrs by MTT assay; details: SW480, 48 h; in short: as §1
SW480 [6] = assay: Antiproliferative activity against human SW480 cells at 50 uM after 48 hrs by MTT assay; details: SW480, 48 h; in short: as §1

Q: For `N[C@@H](Cc1ccc(O)cc1)C(=O)N[C@H](Cc1c[nH]c2ccccc12)C(=O)N[C@@H](CCCCNC(=O)OCc1ccccc1)C(=O)O`, which inhibition at 10 µM (A-431 [1]) is on record?
A: 0%

Q: And the inhibition at 25 µM (A-431 [2])?
A: 0%

Q: What about the inhibition at 50 µM (A-431 [3]) of the same molecule?
A: 0%

Q: What does the source list for `C[C@@H](O)[C@H](NC(=O)[C@@H]1CSSC[C@H](NC(=O)[C@H](N)Cc2ccccc2)C(=O)N[C@@H](Cc2ccc(O)cc2)C(=O)N[C@H](Cc2c[nH]c3ccccc23)C(=O)N[C@@H](CCCCN)C(=O)N1)C(N)=O` [TT-232] (H-[dF]CY[dW]KCT-NH2; disulfide 2-6)?
A: inhibition at 25 µM (SW480 [4]): 47%; inhibition at 10 µM (A-431 [1]): 50%; inhibition at 10 µM (SW480 [5]): 13%; inhibition at 25 µM (A-431 [2]): 60%; inhibition at 50 µM (SW480 [6]): 88%; inhibition at 50 µM (A-431 [3]): 80%

Q: What does the source list for `CC(C)(C)OC(=O)N[C@@H](Cc1ccc(O)cc1)C(=O)N[C@H](Cc1c[nH]c2ccccc12)C(=O)N[C@@H](CCCCNC(=O)OCc1ccccc1)C(=O)O`?
A: inhibition at 10 µM (A-431 [1]): 0%; inhibition at 25 µM (A-431 [2]): 0%; inhibition at 50 µM (A-431 [3]): 2%

Q: What does the source list for `C[C@@H]1C[C@@H]([C@H](O)CC2CC(=O)NC(=O)C2)C(=O)[C@@H](C)C1` [CYCLOHEXIMIDE]?
A: inhibition at 25 µM (SW480 [4]): 85%; inhibition at 10 µM (A-431 [1]): 40%; inhibition at 10 µM (SW480 [5]): 68%; inhibition at 25 µM (A-431 [2]): 70%; inhibition at 50 µM (SW480 [6]): 92%; inhibition at 50 µM (A-431 [3]): 80%

Q: With `CC(C)(C)OC(=O)N[C@@H](Cc1ccc(O)cc1)C(=O)N[C@H](Cc1c[nH]c2ccccc12)C(=O)N[C@@H](CCCCNC(=O)OCc1ccccc1)C(=O)OCC1c2ccccc2-c2ccccc21` as the molecule, how does the inhibition at 10 µM (A-431 [1]) read?
A: 2%

Q: And the inhibition at 25 µM (A-431 [2])?
A: 7%

Q: And the inhibition at 50 µM (A-431 [3])?
A: 7%

Q: Which inhibition at 10 µM (A-431 [1]) does the source give for `N[C@@H](Cc1ccc(O)cc1)C(=O)N[C@H](Cc1c[nH]c2ccccc12)C(=O)O` here?
A: 0%

Q: And the inhibition at 25 µM (A-431 [2])?
A: 8%

Q: And the inhibition at 50 µM (A-431 [3])?
A: 11%
